High-throughput results: PubChem, The Scripps Research Institute Molecular Screening Center
Sampled rows, rich in hits. Any-hit rate of the full collection: about 2.3%.
TAAR1 antag: human TAAR1 antagonism | 360,000 tested, 1.5% active | inhibition, % at 3 µM | CHO RD-HGA16 TAAR1, Fluo-8 calcium fluorescence, antagonist | AID 624466 | Q96RJ0;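 active = inhibition above a per-plate cutoff, the mean inhibition of test compounds on that plate plus 3 SD, cut at about 49% in these data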;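 note: 0% = DMSO plus EC80 beta-PEA response and 100% = DMSO alone without agonist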
Target sequence (Q96RJ0 whole entry, looked up): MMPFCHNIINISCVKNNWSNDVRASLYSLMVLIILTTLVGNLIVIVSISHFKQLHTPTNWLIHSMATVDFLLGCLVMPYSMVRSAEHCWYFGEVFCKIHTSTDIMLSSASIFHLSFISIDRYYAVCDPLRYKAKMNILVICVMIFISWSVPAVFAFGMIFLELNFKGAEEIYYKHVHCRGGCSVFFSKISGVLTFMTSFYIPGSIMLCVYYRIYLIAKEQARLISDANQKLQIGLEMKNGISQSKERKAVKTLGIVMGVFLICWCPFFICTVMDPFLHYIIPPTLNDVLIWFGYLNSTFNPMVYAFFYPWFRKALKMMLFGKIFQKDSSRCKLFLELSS
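Test system – hTAAR1-expressing CHO RD-HGA16 cells, Gα16-coupled · Also added – β-PEA at EC80 concentration, post-compound challenge · Compound – 3 µM, single point · Incubation – dye loading 75 min at 37 °C, then 30 min room temperature · Measured by – Fluo-8 intracellular calcium dye fluorescence, real-time kinetic reads · Benchmarks – vehicle and agonist controls · Replicates – singlicate, one well per test compound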
V1R ag counter: V1a receptor agonism, counter-screen for OXTR agonists. P37288. CHO-V1R cells, Fluo-8 calcium fluorescence, agonist mode; 0% DMSO, 100% 3 nM vasopressin. activation, % at 3 µM. 320,000 tested, 0.25% active;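 active = activation above the mean activation of all tested compounds plus 3 SD, per screening run, cut at about 20% in these data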;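 note: signal is peak over basal fluorescence ratio across a 100 second FLIPR read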
OXTR agonist: agonists of human oxytocin receptor; P30559; CHO-OTR cells, Fluo-8 calcium fluorescence; normalized: DMSO 0%, oxytocin 100%; activation, % at 3 µM; 320,000 tested, 0.32% active; AID 2435;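 active = activation above the mean of all tested compounds plus 3 SD, cutoff set per screening run, cut at about 20% in these data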;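 note: peak over basal fluorescence ratio from a 100 s FLIPR kinetic read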
Target sequence (P30559 whole entry, looked up): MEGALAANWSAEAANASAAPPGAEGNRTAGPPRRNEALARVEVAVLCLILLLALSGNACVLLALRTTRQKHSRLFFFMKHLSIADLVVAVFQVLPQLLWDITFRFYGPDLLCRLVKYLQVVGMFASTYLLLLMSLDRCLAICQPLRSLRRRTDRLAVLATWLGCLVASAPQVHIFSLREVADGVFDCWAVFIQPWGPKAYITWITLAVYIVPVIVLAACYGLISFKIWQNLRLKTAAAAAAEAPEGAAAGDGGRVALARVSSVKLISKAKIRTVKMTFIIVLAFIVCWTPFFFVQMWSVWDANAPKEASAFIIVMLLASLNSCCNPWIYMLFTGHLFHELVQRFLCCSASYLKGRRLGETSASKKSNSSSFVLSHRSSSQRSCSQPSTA
TAAR1 ag: human TAAR1 agonism. activation, % at 3 µM. 360,000 tested, 0.99% active. AID 624467. CHO RD-HGA16 TAAR1, Fluo-8 calcium fluorescence; vehicle wells 0%, saturating PEA agonist 100%;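 active = activation above the mean activation of all test compounds in the run plus 3 SD, cut at about 38% in these data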
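Test system: RD-HGA16 (CHO) cells co-expressing Gα16 and hTAAR1 | Doses: Single dose, 3 µM | Schedule: 17-24 h seeding, 75 min 37 °C dye, 30 min RT | Evaluation: % activation from peak over basal fluorescence ratio, DMSO-to-PEA scaled | Technique: Kinetic Fluo-8 calcium fluorescence | Benchmarks: Low control DMSO, high control PEA (EC100)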
OXTR potentiate: potentiates the human oxytocin receptor response | P30559 | CHO-OTR cells, Fluo-8 calcium fluorescence, potentiator mode; 0% = oxytocin EC15, 100% = EC100 | activation, % at 3 µM | 320,000 tested, 0.061% active;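 active = activation above that plate's cutoff, the mean activation of tested compounds plus 3 SD, cut at about 6.6% in these data, passing the limit was not always enough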;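 note: 100% uses oxytocin at 75 nM as the full agonist control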
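test system = CHO-OTR cells, human receptor | compound = single-point 3.0 µM | schedule = 6 min compound pre-incubation at room temperature, 100 s kinetic read | signal = Fluo-8 no-wash calcium dye fluorescence, excitation 470-495 nm, emission 515-575 nm | repeats = single well per compound, singlicate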
TAAR1 nonsel count: counter-screen for TAAR1 antagonists: nonselective antagonists | counterscreen cell line, calcium fluorescence, antagonist mode | shares compounds with TAAR1 antag | AID 651780 | 2,400 tested, 77% active | inhibition, % at 3 µM; in the data active = inhibition above about 22%;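 note: CHO-Ga16 host cells stimulated with ATP at an EC80 level; 0% = agonist EC80 plus vehicle and 100% = vehicle without agonist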
TAAR1 antag conf: human TAAR1 antagonism, confirmed; shares compounds with TAAR1 antag; TAAR1-expressing cells, fluorescence antagonist read-out; inhibition, % at 3 µM; 2,400 tested, 40% active; in the data active = inhibition above about 49%;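 note: CHO-Ga16 host cells challenged with agonist PEA near its EC80; 0% = agonist at EC80 plus vehicle and 100% = vehicle with no agonist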
Ga16 nonsel ag: nonselective Ga16 agonist in TAAR1 antagonist counter-screen. shares compounds with TAAR1 antag. Ga16-expressing cells, calcium fluorescence, agonist counterscreen. activation, % at 3 µM. 2,400 tested, 18% active; in the data active = activation above about 12%;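 note: 0% = vehicle wells and 100% = saturating stimulus response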
TAAR1 ag count: activates human TAAR1 in antagonist counter-screen | shares compounds with TAAR1 antag | hTAAR1 cell line, fluorescence activation, agonist mode | activation, % at 3 µM | 2,400 tested, 2% active; in the data active = activation above about 37%;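 note: CHO cells stably expressing TAAR1 with calcium dye readout; 0% = DMSO vehicle and 100% = full agonist response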
An asterisk follows results filed as active; x = no result given.

SMILES	TAAR1 antag	V1R ag counter	OXTR agonist	TAAR1 ag	OXTR potentiate	TAAR1 nonsel count	TAAR1 antag conf	Ga16 nonsel ag	TAAR1 ag count
COc1ccc(Cl)c(-c2cc(C(=O)NCc3ccc(C(F)(F)F)cc3)[nH]n2)c1	63*	x	x	22	x	32*	48	19*	35
Oc1ccc(-c2nc3ccccn3c2NCc2ccc3c(c2)OCO3)cc1	55*	4	2	17	-14	30*	53*	11	10
OCCNc1nc(Nc2cc(Cl)ccc2OC2CCCC2)nc(N2CCCC2)n1	49*	0	1	14	-11	22*	27	4	6
Brc1ccc2nc(-c3ccc(CN4CCC(c5nc6ccccc6[nH]5)CC4)cc3)c(-c3ccccc3)nc2c1	86*	x	x	25	x	56*	68*	20*	37*
CCOc1ccc(NC(=O)NNC(=O)c2cccnc2)cc1	-29	1	0	3	-9	x	x	x	x
O=C(Nc1ccc(O)cc1)c1ccc(NC(=O)c2cccs2)cc1	38	1	-1	12	-17	x	x	x	x
COc1ccc(NC(=O)CNC(=O)c2nn(-c3ccc(OC)c(Cl)c3)c(=O)c3ccccc23)c(OC)c1	61*	4	-1	10	-11	24*	49*	6	7
CCOc1ccc2c(c1)C(N(CCN1CCOCC1)C(=S)Nc1ccccc1OC)CC(C)(C)O2 (centres undefined)	-1	-1	-2	-1	-10	x	x	x	x
Cc1ccc2cc(NC(=O)c3ccc(C(C)(C)C)cc3)ccc2n1	58*	0	-1	13	-21	25*	42	7	3
CCOC(=O)/C(C#N)=N\Nc1ccc(S(=O)(=O)Nc2nc(C)cc(C)n2)cc1	-15	0	0	4	-3	x	x	x	x
C=CCNC(=S)Nc1cccc2[nH]ncc12	-2	1	1	0	-9	x	x	x	x
CN(C(=O)COC(=O)c1cccc(S(=O)(=O)N2CCCCCC2)c1)c1ccccc1	-15	x	x	6	x	x	x	x	x
C[C@@H]1CNCCN1c1ccc(N2CCN(Cc3ccccc3)[C@@H](C)C2)c(C#N)c1	0	x	x	7	x	x	x	x	x
C=CC[C@@H](CC(=O)N(CCO)Cc1ccccc1)C(=O)NC[C@H](OC(=O)[C@@H](CC=C)Cc1ccc(F)cc1)c1ccccc1	89*	4	3	20	-9	36*	63*	9	10
Cc1cc(-c2cc(NC=O)c3ncc(-c4cccc(C(=O)NCCN(C)C)c4)n3c2)cc(C)c1O	-6	x	x	1	x	x	x	x	x
CN1C=CC=C/C1=C1\SC(=S)N(N)C1=O	-8	6	0	0	1	x	x	x	x
NS(=O)(=O)c1cccc(NC(=O)c2cccs2)c1	-4	1	1	-1	0	x	x	x	x
CCOC(=O)C1=CCN(S(=O)(=O)c2ccc(F)cc2)C1c1cccc(F)c1 (centres undefined)	23	x	x	1	x	x	x	x	x
COc1ccccc1N(C)S(=O)(=O)c1ccc(C(=O)N(C)Cc2ccc(OC(F)F)cc2)cc1	85*	x	x	15	x	45*	74*	13*	11
COc1ccccc1OCCC(=O)NNC(=O)c1ccccc1F	103*	1	1	1	-5	-7	-8	11	8
COc1ccc(C(=O)Nc2nc(CC(=O)NCc3ccc(F)cc3)cs2)cc1	72*	8	4	16	-12	48*	66*	14*	11
Cc1ccc(-n2c(C)cc(/C=N/Nc3ccc([N+](=O)[O-])cn3)c2C)cc1	x	-1	-2	x	-10	4	x	0	x
CCC1CN(C(=O)N2CCC(C(=O)NCc3ccccc3OC)CC2)c2cc(C)ccc2O1 (centres undefined)	54*	4	3	13	-9	29*	44	10	11
O=C(c1cc(-c2ccccc2)nc2ccccc12)N1CCc2ccccc2C1	-5	-1	-2	7	-2	x	x	x	x
O=C1NCCOC(=O)[C@H](Cc2ccc(F)cc2)CC/C=C/C[C@H]1CC(=O)N(CCO)Cc1ccccc1	13	0	0	1	1	x	x	x	x
SMILES	TAAR1 antag	V1R ag counter	OXTR agonist	TAAR1 ag	OXTR potentiate	TAAR1 nonsel count	TAAR1 antag conf	Ga16 nonsel ag	TAAR1 ag count
Cc1ccc(-c2cc(C(=O)N3CCN(c4ccccc4O)CC3)c3ccccc3n2)cc1	62*	-1	0	7	-3	36*	44	6	2
O=C(COC(=O)/C=C/c1cn(-c2ccccc2)nc1-c1ccc2c(c1)OCCO2)NC1CCS(=O)(=O)C1 (centres undefined)	87*	2	2	14	-4	40*	55*	8	7
N#Cc1cccc(NC(=O)COC(=O)C2CCC2)c1	-14	1	0	2	-1	x	x	x	x
O=C(Nc1cccc(S(=O)(=O)N2CCOCC2)c1)c1cc(=O)[nH]c2ccccc12	-20	1	1	17	-4	x	x	x	x
O=S(=O)(c1ccc(F)cc1)N1CCN(Cc2nnc(-c3ccccc3)o2)CC1	73*	2	3	-3	-2	14	2	4	7
COc1ccc([C@H]2CC(=O)C=C(c3ccccc3Oc3ccccc3)C2)cc1	50*	2	3	8	-8	11	17	1	2
COc1cc(/C=N/NC(=O)c2cc(-c3c(C)nn(-c4ccccc4)c3C)n[nH]2)ccc1O	54*	1	0	7	-7	27*	41	6	6
O=C(CCS(=O)(=O)c1ccc(Cl)cc1)NCCN1C(=O)S/C(=C\c2ccccc2F)C1=O	71*	12	15	14	-15	38*	38	11	7
O=C(CCn1c(=O)oc2ccccc21)N(Cc1ccccc1)c1ccccc1	69*	1	-2	3	-8	23*	50*	6	5
O=C(CCCc1c[nH]c2ccccc12)Nc1ccc2ccccc2c1	1	0	-1	1	-6	x	x	x	x
CC(=O)Nc1ccc(S(=O)(=O)N(C)CC(=O)OCC(=O)NCc2ccco2)cc1	4	0	2	3	-5	x	x	x	x
CN(C)CCCN(C(=O)c1ccc(S(=O)(=O)N2CCOCC2)cc1)c1nc2ccc(F)cc2s1	14	5	2	8	-4	x	x	x	x
COc1ccc(C2=NOC(Cn3nc(C(=O)NCc4ccc(OC(F)(F)F)cc4)cc3-c3ccccc3)C2)cc1 (centres undefined)	24	0	0	2	-5	x	x	x	x
O=C(COC(=O)c1ccc2c(c1)C(=O)N(CCc1ccccc1)C2=O)Nc1ccc(OC(F)F)cc1	15	3	0	13	-9	x	x	x	x
